In ChEMBL document CHEMBL4689842, “EUbOPEN Chemogenomics Library wave 1” (2021):

Experiments:
Assay type in all cases: toxicity, cell-based
U2OS = experiment: Incucyte cell viability with U2OS; settings: human, 10 µM, compound concentration 10 uM; also: filed as whole numbers so only -1 and 0 and 1 occur
Fibroblast [1] = experiment: Incucyte cell viability with human fibroblast; settings: 10 µM, compound concentration 10 uM; also: filed as whole numbers so only -1 and 0 and 1 occur
Fibroblast [2] = experiment: Multiplex assay against human fibroblast
How it was run: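 Live cells were stained at seeding with Hoechst33342, BioTracker Green Microtubule Cytoskeleton Dye, MitoTracker Red and Annexin V Alexa Fluor 680. Following compound addition, they were imaged on a CQ1 microscope at 37°C and 5% CO2 and gated by CellPathfinder machine learning into Hoechst high-intensity objects or normal cells, with normal cells split into healthy, pyknosed or fragmented nuclei and pyknosed cells into mitotic or apoptotic. Tubulin, mitochondrial-mass and membrane-permeability phenotypes are per cents of healthy-nucleus cells.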

HEK-293T = experiment: Incucyte cell viability with HEK293T; settings: human, 10 µM, compound concentration 10 uM; also: filed as whole numbers so only -1 and 0 and 1 occur
[3] = 0 h, replicate number 1, timepoint 0 hours
[4] = 6 h, replicate number 1, timepoint 6 hours
[5] = 12 h, replicate number 1, timepoint 12 hours
[6] = 18 h, replicate number 1, timepoint 18 hours
[7] = 24 h, replicate number 1, timepoint 24 hours
[8] = 12 h, 1 µM, compound concentration 1 uM, replicate 1
[9] = 12 h, 1 µM, compound concentration 1 uM, replicate 2
[10] = 12 h, 10 µM, compound concentration 10 uM, replicate 1
[11] = 12 h, 10 µM, compound concentration 10 uM, replicate 2
[12] = 24 h, 1 µM, compound concentration 1 uM, replicate 1
[13] = 24 h, 1 µM, compound concentration 1 uM, replicate 2
[14] = 24 h, 10 µM, compound concentration 10 uM, replicate 1
[15] = 24 h, 10 µM, compound concentration 10 uM, replicate 2

With `CCOc1ccn(-c2ccc(F)cc2)c(=O)c1C(=O)Nc1ccc(Oc2ccnc(N)c2Cl)c(F)c1` [BMS-777607] the “Growth Rate” value (U2OS; [3]) was 1, the “Growth Rate” value (U2OS; 0 h, replicate number 2, timepoint 0 hours) was 0 and the “Growth Rate” value (U2OS; [4]) was 0. The “Growth Rate” value (U2OS; [5]) was 0, the “Growth Rate” value (U2OS; [6]) was 0 and the “Growth Rate” value (U2OS; [7]) was 0. The “Growth Rate” value (Fibroblast [1]; [4]) was 0, the “Growth Rate” value (Fibroblast [1]; [5]) was 0 and the “Growth Rate” value (Fibroblast [1]; [6]) was 0. The “Growth Rate” value (Fibroblast [1]; [7]) was 0, the “Population Apoptotic (%)” value (Fibroblast [2]; [8]) was 77% and the “Population Fragmented Nuclei (%)” value (Fibroblast [2]; [8]) was 30%. The “Population Healthy Nuclei (%)” value (Fibroblast [2]; [8]) was 58%, the “Population Hoechst High Intensity Objects (%)” value (Fibroblast [2]; [8]) was 13% and the “Population Membrane Permeable-Phenotype (%)” value (Fibroblast [2]; [8]) was 10%. The “Population Mitochondria Different-Phenotype (%)” value (Fibroblast [2]; [8]) was 4%, the “Population Mitotic Cells (%)” value (Fibroblast [2]; [8]) was 22% and the “Population Normal (%)” value (Fibroblast [2]; [8]) was 86%. For the same compound, the “Population Pyknosed Nuclei (%)” value (Fibroblast [2]; [8]) was 10%, the “Population Tubulin-Different-Phenotype (%)” value (Fibroblast [2]; [8]) was 22% and the “Total Cell Count” value (Fibroblast [2]; [8]) was 251. For the same compound, the “Population Apoptotic (%)” value (Fibroblast [2]; [9]) was 100%, the “Population Fragmented Nuclei (%)” value (Fibroblast [2]; [9]) was 56% and the “Population Healthy Nuclei (%)” value (Fibroblast [2]; [9]) was 39%. The “Population Hoechst High Intensity Objects (%)” value (Fibroblast [2]; [9]) was 29%, the “Population Membrane Permeable-Phenotype (%)” value (Fibroblast [2]; [9]) was 17% and the “Population Mitochondria Different-Phenotype (%)” value (Fibroblast [2]; [9]) was 17%. For the same compound, the “Population Mitotic Cells (%)” value (Fibroblast [2]; [9]) was 0%, the “Population Normal (%)” value (Fibroblast [2]; [9]) was 70% and the “Population Pyknosed Nuclei (%)” value (Fibroblast [2]; [9]) was 3%. The “Population Tubulin-Different-Phenotype (%)” value (Fibroblast [2]; [9]) was 47%, the “Total Cell Count” value (Fibroblast [2]; [9]) was 82 and the “Population Apoptotic (%)” value (Fibroblast [2]; [10]) was 86%. For the same compound, the “Population Fragmented Nuclei (%)” value (Fibroblast [2]; [10]) was 27%, the “Population Healthy Nuclei (%)” value (Fibroblast [2]; [10]) was 60% and the “Population Hoechst High Intensity Objects (%)” value (Fibroblast [2]; [10]) was 15%. For the same compound, the “Population Membrane Permeable-Phenotype (%)” value (Fibroblast [2]; [10]) was 1%, the “Population Mitotic Cells (%)” value (Fibroblast [2]; [10]) was 13% and the “Population Normal (%)” value (Fibroblast [2]; [10]) was 84%. The “Population Pyknosed Nuclei (%)” value (Fibroblast [2]; [10]) was 12%, the “Total Cell Count” value (Fibroblast [2]; [10]) was 212 and the “Population Apoptotic (%)” value (Fibroblast [2]; [11]) was 80%. The “Population Fragmented Nuclei (%)” value (Fibroblast [2]; [11]) was 54%, the “Population Healthy Nuclei (%)” value (Fibroblast [2]; [11]) was 36% and the “Population Hoechst High Intensity Objects (%)” value (Fibroblast [2]; [11]) was 38%. For the same compound, the “Population Membrane Permeable-Phenotype (%)” value (Fibroblast [2]; [11]) was 4%, the “Population Mitochondria Different-Phenotype (%)” value (Fibroblast [2]; [11]) was 4% and the “Population Mitotic Cells (%)” value (Fibroblast [2]; [11]) was 20%. The “Population Normal (%)” value (Fibroblast [2]; [11]) was 61%, the “Population Pyknosed Nuclei (%)” value (Fibroblast [2]; [11]) was 8% and the “Population Tubulin-Different-Phenotype (%)” value (Fibroblast [2]; [11]) was 0%. The “Total Cell Count” value (Fibroblast [2]; [11]) was 92, the “Population Apoptotic (%)” value (Fibroblast [2]; [12]) was 85% and the “Population Fragmented Nuclei (%)” value (Fibroblast [2]; [12]) was 27%. For the same compound, the “Population Healthy Nuclei (%)” value (Fibroblast [2]; [12]) was 62%, the “Population Hoechst High Intensity Objects (%)” value (Fibroblast [2]; [12]) was 11% and the “Population Membrane Permeable-Phenotype (%)” value (Fibroblast [2]; [12]) was 8%. For the same compound, the “Population Mitochondria Different-Phenotype (%)” value (Fibroblast [2]; [12]) was 8%, the “Population Mitotic Cells (%)” value (Fibroblast [2]; [12]) was 14% and the “Population Normal (%)” value (Fibroblast [2]; [12]) was 88%. For the same compound, the “Population Pyknosed Nuclei (%)” value (Fibroblast [2]; [12]) was 10%, the “Population Tubulin-Different-Phenotype (%)” value (Fibroblast [2]; [12]) was 19% and the “Total Cell Count” value (Fibroblast [2]; [12]) was 226. The “Population Apoptotic (%)” value (Fibroblast [2]; [13]) was 50%, the “Population Fragmented Nuclei (%)” value (Fibroblast [2]; [13]) was 63% and the “Population Healthy Nuclei (%)” value (Fibroblast [2]; [13]) was 32%. The “Population Hoechst High Intensity Objects (%)” value (Fibroblast [2]; [13]) was 31%, the “Population Membrane Permeable-Phenotype (%)” value (Fibroblast [2]; [13]) was 10% and the “Population Mitochondria Different-Phenotype (%)” value (Fibroblast [2]; [13]) was 21%. The “Population Mitotic Cells (%)” value (Fibroblast [2]; [13]) was 50%, the “Population Normal (%)” value (Fibroblast [2]; [13]) was 68% and the “Population Pyknosed Nuclei (%)” value (Fibroblast [2]; [13]) was 3%. For the same compound, the “Population Tubulin-Different-Phenotype (%)” value (Fibroblast [2]; [13]) was 31%, the “Total Cell Count” value (Fibroblast [2]; [13]) was 85 and the “Population Apoptotic (%)” value (Fibroblast [2]; [14]) was 80%. For the same compound, the “Population Fragmented Nuclei (%)” value (Fibroblast [2]; [14]) was 26%, the “Population Healthy Nuclei (%)” value (Fibroblast [2]; [14]) was 62% and the “Population Hoechst High Intensity Objects (%)” value (Fibroblast [2]; [14]) was 9%. The “Population Membrane Permeable-Phenotype (%)” value (Fibroblast [2]; [14]) was 0%, the “Population Mitochondria Different-Phenotype (%)” value (Fibroblast [2]; [14]) was 4% and the “Population Mitotic Cells (%)” value (Fibroblast [2]; [14]) was 19%. For the same compound, the “Population Normal (%)” value (Fibroblast [2]; [14]) was 90%, the “Total Cell Count” value (Fibroblast [2]; [14]) was 214 and the “Population Apoptotic (%)” value (Fibroblast [2]; [15]) was 50%. For the same compound, the “Population Fragmented Nuclei (%)” value (Fibroblast [2]; [15]) was 54%, the “Population Healthy Nuclei (%)” value (Fibroblast [2]; [15]) was 35% and the “Population Hoechst High Intensity Objects (%)” value (Fibroblast [2]; [15]) was 35%. The “Population Membrane Permeable-Phenotype (%)” value (Fibroblast [2]; [15]) was 5%, the “Population Mitochondria Different-Phenotype (%)” value (Fibroblast [2]; [15]) was 10% and the “Population Mitotic Cells (%)” value (Fibroblast [2]; [15]) was 50%. For the same compound, the “Population Normal (%)” value (Fibroblast [2]; [15]) was 64%, the “Population Pyknosed Nuclei (%)” value (Fibroblast [2]; [15]) was 10% and the “Population Tubulin-Different-Phenotype (%)” value (Fibroblast [2]; [15]) was 0%. The “Total Cell Count” value (Fibroblast [2]; [15]) was 88, the “Growth Rate” value (HEK-293T; [3]) was 1 and the “Growth Rate” value (HEK-293T; [4]) was 0. For the same compound, the “Growth Rate” value (HEK-293T; 12 h, replicate number 2, timepoint 12 hours) was 1, the “Growth Rate” value (HEK-293T; [7]) was 1 and the “Growth Rate” value (HEK-293T; 24 h, replicate number 2, timepoint 24 hours) was 0.
